The nature of this data set: Toxicity liver stage against HepG2, at 10uM. It counts as cell-based. Also noted: test concentration 10 uM, cell line HepG2-A16-CD81EGFP. As to conditions: human, HepG2-A16-CD81EGFP cells; read-out: INHIBITION
In a few lines:
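Uninfected HepG2-A16-CD81EGFP cells, 3 × 10^3 per well, 1536-well, plated on prespotted compound at 10 μM final, parasite-free screening media added to match infected plates; puromycin 10 μM positive, DMSO 0.5% negative; run in parallel with 48 h PbLuc assay at 37 °C, 5% CO2; viability by CellTiter-Glo luminescence, normalized to controls.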
For `CCN(C)S(=O)(=O)NC(C)c1cnc(N(C)C2CCCCC2)nc1C` (stereo not given), the cytotoxicity at 10 µM was -123%.
As for `Cn1cc(CN2CCC3(CCCN(C(=O)c4cnccn4)C3)C2)cn1` (stereo not given), the figure is -131%; as for `N#Cc1ccc(N2CCN(c3cnccn3)CC2)c(C(F)(F)F)c1`, 46.6%; as for `CN(Cc1csc(-c2cnn(C)c2)n1)CC1CCN(CCO)CC1`, 7.77%.
As to `Cc1ccc(-c2c(C(=O)NC3CCN(C)CC3)csc2C)cc1`, the cytotoxicity at 10 µM was -130%.
`COCCO[C@@H]1CCN(C(=O)c2ccc(C)o2)[C@@H]1Cc1cnn(C)c1`: the cytotoxicity at 10 µM is -12.8%.
As for `Cc1ccc(O)c(C(=O)N2C[C@@H](C(=O)O)[C@H](c3ccccc3)C2)c1`, the cytotoxicity at 10 µM came to 0.00559%.
Take `CN(CCO)CC1COCCN1C(=O)C1CCCCC1` (stereo not given): the cytotoxicity at 10 µM is -4.52%.
For `O=C(c1cc2c(s1)CCC2)N1CCN(c2cnccn2)CC1`, the cytotoxicity at 10 µM worked out at 1.5%.
Consider `O=C1CCC2(CCCN(c3ncc(Cl)cc3F)C2)CN1CC1CC1` (stereo not given), for which the cytotoxicity at 10 µM was found to be 5.98%.
Turning to `COc1ccc(NC(=O)NCCCn2nc3ccccn3c2=O)cc1`, the cytotoxicity at 10 µM is -13.3%.
Turning to `Cc1ccc(NC2CCN(C(=O)c3cnn(C(C)(C)C)c3)CC2)nn1`, the cytotoxicity at 10 µM was -0.939%.
As to `c1ncn(CC2CN(Cc3ccc4c(c3)OCCO4)CCO2)n1` (stereo not given), the cytotoxicity at 10 µM is -0.282%.
As for `c1ccc(CCN2CCCC2c2ccnc(Nc3cnccn3)n2)cc1` (stereo not given), the figure is -3.65%; as for `COc1ncc(CN(C)C2CCN(C(C)C)CC2)cn1`, 5.15%; as for `COCc1cc(NCc2ccccc2-n2cncn2)ncn1`, -0.132%.
Take `O=C(C1CCCC1)N1C[C@H]2CNC[C@H]2C1`: the cytotoxicity at 10 µM was determined as 1.47%.
In the case of `CCN1CC(C(=O)N2CCC(Oc3ccccc3C)CC2)CC1=O` (stereo not given), the cytotoxicity at 10 µM is -12.1%.
Consider `COc1ccc(NC(=O)N(CCO)Cc2ccsc2)cc1`, for which the cytotoxicity at 10 µM stood at 1.37%.
In the case of `CCc1nnsc1C(=O)NCCC1CN(C(C)C)CCO1` (stereo not given), the cytotoxicity at 10 µM was -7.07%.
Regarding `CN(c1ccncn1)C1CC2(CCN(C(=O)c3cccs3)C2)C1` (stereo not given), the cytotoxicity at 10 µM was -5.05%.
As for `O=S1(=O)C[C@@H]2[C@H](C1)N(Cc1ncc[nH]1)CCN2Cc1cccnc1`, the cytotoxicity at 10 µM amounted to 0.875%.
As for `c1cc(COC[C@]23COC[C@H]2CN(Cc2ccncc2)C3)ccn1`, the figure is -63.5%; as for `NC(=O)C1CCN(c2ccc(C(=O)N3CCc4ccccc43)cn2)C1` (stereo not given), -1.29%.
Turning to `CC(NC(=O)c1cn(CCC2CCCCC2)nn1)c1cnn(C)c1` (stereo not given), the cytotoxicity at 10 µM is 6.2%.
On to `Cc1cccc(C)c1NC(=O)NCC1CCCN(C2CCOCC2)C1` (stereo not given), for which the cytotoxicity at 10 µM is -5.95%.
On to `Fc1ccc(CN2CCC3(CC2)CCN(Cc2nccs2)CC3)cc1`, for which the cytotoxicity at 10 µM was determined as 4.92%.
As to `O=C1CO[C@H]2CN(S(=O)(=O)c3ccccc3)C[C@H]2N1Cc1ccccc1`, the cytotoxicity at 10 µM is -1.69%.
`O=C(c1ccc(Cl)c(Cl)c1)N1CCCC(n2cncn2)C1` (stereo not given): the cytotoxicity at 10 µM was -5.16%.
`NC(=O)c1csc(C(=O)N2CCCCC2Cn2cccn2)c1` (stereo not given): the cytotoxicity at 10 µM was -3.56%.
With `NC(=O)CC1CCN(C(=O)NCc2ccccc2-n2cccn2)CC1`, the cytotoxicity at 10 µM stood at 2.19%.
Consider `O=C(O)C1(n2ccnc2)CCN(Cc2ccc3occc3c2)CC1`, for which the cytotoxicity at 10 µM was -4.31%.
As for `CC(C)(C)C(=O)NCCc1cc2nc(-c3ccncc3)ccn2n1`, the cytotoxicity at 10 µM turned out to be 6.66%.
The result for `CCc1cc(C(C)Nc2nc(-c3cccnc3)nc3c2CNC3)on1` (stereo not given) reads 16.9%; that for `Cc1cc(C)n(CCCNC(=O)NCc2c(C)cc(C)[nH]c2=O)n1`, -1.12%; that for `Cc1ccc(S(=O)(=O)N2CCCC3(CCCN3S(C)(=O)=O)C2)cc1F` (stereo not given), 2.05%.
As to `Cc1cccc(CN2CCC3(CC(C(=O)NCC(C)C)=NO3)C2)c1` (stereo not given), the cytotoxicity at 10 µM came to 4.66%.
As to `O=C(NCC1Cn2nnc(-c3ccsc3)c2CO1)N1CCCC1` (stereo not given), the cytotoxicity at 10 µM was -110%.
For `O=S1(=O)COCCN1Cc1ccc(F)c(F)c1`, the cytotoxicity at 10 µM came out at 3.42%.
On to `Cc1nnc(N2CCOC(C)(C(=O)N(C)C)C2)c2ccccc12` (stereo not given), for which the cytotoxicity at 10 µM was 10.4%.
The result for `CN1CCCC2(CCN(Cc3cncn3C3CCCCC3)C2)C1=O` (stereo not given) reads -5.96%.
The result for `CC(C)N1CCC(c2cnc(-c3cn[nH]c3)cn2)CC1` reads 5.36%; that for `CC1=CC(C)(C)N(CN2C(=O)c3ccccc3C2=O)c2ccc(C)cc21`, -3.49%.
In the case of `Cc1nc(N2CCC3(CCCN(CCO)C3=O)C2)c2sccc2n1` (stereo not given), the cytotoxicity at 10 µM was -0.456%.
As for `CN(C)CCO[C@H]1CN(Cc2ccc3c(c2)OCO3)[C@@H]2COC[C@H]12`, the figure is -5.5%.
On to `CC(C)NC(=O)c1ccc2c(c1)C(c1nc[nH]n1)CN2S(C)(=O)=O` (stereo not given), for which the cytotoxicity at 10 µM was -132%.
`Cc1ccc(N2CC[C@@H]3CN(Cc4c[nH]cn4)C[C@@H]3C2)nn1`: the cytotoxicity at 10 µM was determined as 7.43%.
As to `N[C@@H]1c2ccccc2C2(CCN(C(=O)c3cncc(Cl)c3)CC2)[C@H]1O`, the cytotoxicity at 10 µM is -2.78%.
Take `NC(=O)C1CN(c2ccc(Br)cn2)CCO1` (stereo not given): the cytotoxicity at 10 µM came out at 0.105%.
Consider `CCCN1CCCn2nc(CNC(=O)CN(C)C3CCCC3)cc2C1`, for which the cytotoxicity at 10 µM is -0.992%.
Take `O=C(c1ccoc1)N1CCC(O)(C(F)(F)F)CC1`: the cytotoxicity at 10 µM turned out to be 3.88%.
Turning to `CC(=O)c1cccc(OCCCC(=O)NC(C#N)CC(C)C)c1` (stereo not given), the cytotoxicity at 10 µM was -41.3%.
As to `CN1CCC(Nc2ccc(Cl)cc2OCC(F)(F)F)C1=O` (stereo not given), the cytotoxicity at 10 µM was found to be 5.02%.
With `CNC(=O)N1CC[C@@H]2CN(Cc3cccnc3)S(=O)(=O)[C@@H]2CC1`, the cytotoxicity at 10 µM came to 4.4%.
For `O=C(CN1CSCC1=O)NCC1CCN(c2ccccc2)C1` (stereo not given), the cytotoxicity at 10 µM was 1.19%.
The result for `CCC(C)c1noc(C2CCN(C(=O)c3cccs3)CC2)n1` (stereo not given) reads -12.8%; that for `CN(CCc1ccncc1)Cc1c(C2CCCC2)[nH]c2ncccc12`, 1.46%.
In the case of `COc1cccc(-c2noc(C3CCN(Cc4ccncc4)C3)n2)c1` (stereo not given), the cytotoxicity at 10 µM was determined as 25.9%.
In the case of `COc1ccccc1CN1C(=O)O[C@@H]2CN(Cc3cccc(C)n3)C[C@@H]21`, the cytotoxicity at 10 µM was found to be 2.64%.
For the molecule `Cn1c(C2CC2)nc2cc(NC(=O)C3(O)CCCC3)ccc21`, the cytotoxicity at 10 µM amounted to 2.84%.
The result for `COc1ccc(C)cc1CCNS(C)(=O)=O` reads 2.39%; that for `NC(=O)C1CCN(CCCNC(=O)Nc2nccs2)CC1`, -0.287%; that for `CNc1nc(CNC(=O)Nc2cccc(CN(C)C)c2)cs1`, -8.04%.
As for `c1cncc(OC[C@]23COC[C@H]2CN(C2CCC2)C3)c1`, the figure is 4.64%.
As to `CC(C)c1nc(C2CCCN2Cc2ccno2)no1` (stereo not given), the cytotoxicity at 10 µM is -6.85%.
As for `Cn1ccnc1CC1CCCN(Cc2noc(C3CC3)n2)C1` (stereo not given), the figure is -5.68%.
The result for `Cc1cccc(OCCCNC(=O)NC(C)c2nncn2C)c1` (stereo not given) reads -7.5%; that for `CCc1ccc(C(=O)N2CCCC3(CCCC(=O)N3C)C2)cc1` (stereo not given), -5.72%.
The result for `COCCN1CCc2cc(C(=O)NC(C)C)c(NCC3CC3)nc2CC1` reads 3.22%.
Take `COC(=O)CCNC(=O)c1c[nH]cc1-c1cccc(OC)c1`: the cytotoxicity at 10 µM worked out at 4.89%.
In the case of `O=C(NCc1ccccn1)N(Cc1ccc(F)cc1F)C1CC1`, the cytotoxicity at 10 µM was -17.5%.
For the molecule `O=C1NC2(CCN(C(=O)N3CCOCC3)CC2)CC1c1cccnc1` (stereo not given), the cytotoxicity at 10 µM was -128%.
With `CC1=C(C#N)C(=O)N(C)C(=O)/C1=C\C1=Cc2ccccc2OC1`, the cytotoxicity at 10 µM was -39.4%.
As for `COCCN(C)C[C@@H]1CCC[C@@H]2CN(Cc3ccc(OC)nc3)C[C@@H]21`, the cytotoxicity at 10 µM amounted to 8.13%.
The result for `Cc1nn(C)c(C)c1CCC(=O)N1CCN(CCn2cncn2)CC1` reads 2.33%; that for `CCCNC(=O)Nc1ncc(-c2cccnc2)s1`, 3.11%.
As for `CC(C)n1ccc(C(=O)OCC2CC(=O)N(Cc3ccccc3)C2)n1` (stereo not given), the cytotoxicity at 10 µM was determined as 0.379%.
As for `CC(=O)Nc1ccc(Cl)c(C(=O)N(C)Cc2nc(C)c[nH]2)c1`, the cytotoxicity at 10 µM is 1.37%.
The result for `Cn1cc(CCNC(=O)NC2CCN(Cc3ccccn3)CC2)cn1` reads -16.4%.
In the case of `CCCN(Cc1ccccc1O)S(=O)(=O)N(C)CC`, the cytotoxicity at 10 µM is 10.2%.
As for `COCC1CN(Cc2ccncc2)Cc2nn(C)cc21` (stereo not given), the figure is -74.1%.
With `CC(C)NC(=O)N1C[C@@H](F)[C@@H](OCc2nc3ccccc3o2)C1`, the cytotoxicity at 10 µM was found to be 8.16%.
On to `CC(C)Cc1cc(NC(=O)c2ccccc2)n(C)n1`, for which the cytotoxicity at 10 µM was -3.37%.
In the case of `CCS(=O)(=O)N1CCc2nc(N3CCOCC3)nc(N(C)C)c2CC1`, the cytotoxicity at 10 µM turned out to be 21.3%.
As to `O=S(=O)(c1ccc(Cl)s1)N1CCCn2ncnc21`, the cytotoxicity at 10 µM is -3.06%.
With `CCOCCCNC(=O)c1ccccc1S(C)(=O)=O`, the cytotoxicity at 10 µM is -1.58%.
Take `CC(C)N(C)Cc1cnc2n1CCN(Cc1ccc(F)cc1)C2`: the cytotoxicity at 10 µM was found to be 1.44%.
`Cc1cc(C)n(C2CN(CC(O)c3ccc4c(c3)OCO4)C2)n1` (stereo not given): the cytotoxicity at 10 µM is -15.7%.
For `CN(Cc1ccccc1NCc1cscn1)C(=O)c1cccs1`, the cytotoxicity at 10 µM amounted to 0.503%.
Turning to `Cc1cnc(N2CCOC(C(=O)NCc3ccccc3)C2)s1` (stereo not given), the cytotoxicity at 10 µM was -2.84%.
On to `Clc1ccc(CN2CCC(C3CCN(Cc4cccnc4)CC3)C2)cc1` (stereo not given), for which the cytotoxicity at 10 µM turned out to be 11.3%.
As for `NC(=O)N1C[C@H]2CN(Cc3nccs3)C[C@H]2C1`, the figure is 2.6%; as for `Cn1cc(C2CCCN2C(=O)Cn2ccc3ccc(Cl)cc32)cn1` (stereo not given), 8.81%.
In the case of `Cc1cc(C(=O)NCc2ccc(N3CCCC(C(N)=O)C3)cc2)on1` (stereo not given), the cytotoxicity at 10 µM was -9.56%.
Turning to `CCN1CCN(c2ncc(-c3cc(C)no3)c(-c3ccc(C)s3)n2)CC1`, the cytotoxicity at 10 µM amounted to 2.44%.

(Values after ChEMBL document CHEMBL4513216, “Probing the Open Global Health Chemical Diversity Library for Multistage-Active Starting Points for Next-Generation Antimalarials” (ACS Infect Dis, 2020).)
